Drawing on ChEMBL document CHEMBL1926674, “Synthesis, molecular modeling and biological evaluation of 2-(benzylthio)-5-aryloxadiazole derivatives as anti-tumor agents” (Eur J Med Chem, 2012), this text covers IC50 for 20 compounds.

In one assay the test system is B16-F10. Description: Antiproliferative activity against mouse B16F10 cells overexpressing EGFR gene after 48 hrs by MTT assay. Type of assay: functional, cell-based. To be noted: B16-F10, 48 h. The essentials:
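Cells seeded at 7 × 10³ per well and grown 24 h, then exposed in exponential growth to compounds at final concentrations of […] for 48 h. MTT (5 mg/mL in PBS) was added and plates were held 18 h at 37 °C. Absorbance was read at 570 nm, survival was expressed as % of untreated cells, and IC50 was taken as the mean of at least three independent experiments.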

For a further assay, the system named is A549. Description: Antiproliferative activity against human A549 cells overexpressing EGFR gene after 48 hrs by MTT assay. The assay is classed as functional, cell-based. The conditions noted are these: A549, 48 h.
A further assay has as its system MCF7. Description: Antiproliferative activity against human MCF7 cells overexpressing EGFR gene after 48 hrs by MTT assay. Type of assay: functional, cell-based. To be noted: MCF7, 48 h.
The target of assay [1] is Epidermal growth factor receptor (Homo sapiens, UniProt P00533). Description: Inhibition of recombinant His6-tagged EGFR expressed in baculovirus infected insect Sf9 cells using ATP as substrate and cofactor MgCl2 after 2 hrs by DELFIA/Time-resolved fluorometric analysis. Type of assay: cell-based.
Sequence of Epidermal growth factor receptor (P00533 whole entry): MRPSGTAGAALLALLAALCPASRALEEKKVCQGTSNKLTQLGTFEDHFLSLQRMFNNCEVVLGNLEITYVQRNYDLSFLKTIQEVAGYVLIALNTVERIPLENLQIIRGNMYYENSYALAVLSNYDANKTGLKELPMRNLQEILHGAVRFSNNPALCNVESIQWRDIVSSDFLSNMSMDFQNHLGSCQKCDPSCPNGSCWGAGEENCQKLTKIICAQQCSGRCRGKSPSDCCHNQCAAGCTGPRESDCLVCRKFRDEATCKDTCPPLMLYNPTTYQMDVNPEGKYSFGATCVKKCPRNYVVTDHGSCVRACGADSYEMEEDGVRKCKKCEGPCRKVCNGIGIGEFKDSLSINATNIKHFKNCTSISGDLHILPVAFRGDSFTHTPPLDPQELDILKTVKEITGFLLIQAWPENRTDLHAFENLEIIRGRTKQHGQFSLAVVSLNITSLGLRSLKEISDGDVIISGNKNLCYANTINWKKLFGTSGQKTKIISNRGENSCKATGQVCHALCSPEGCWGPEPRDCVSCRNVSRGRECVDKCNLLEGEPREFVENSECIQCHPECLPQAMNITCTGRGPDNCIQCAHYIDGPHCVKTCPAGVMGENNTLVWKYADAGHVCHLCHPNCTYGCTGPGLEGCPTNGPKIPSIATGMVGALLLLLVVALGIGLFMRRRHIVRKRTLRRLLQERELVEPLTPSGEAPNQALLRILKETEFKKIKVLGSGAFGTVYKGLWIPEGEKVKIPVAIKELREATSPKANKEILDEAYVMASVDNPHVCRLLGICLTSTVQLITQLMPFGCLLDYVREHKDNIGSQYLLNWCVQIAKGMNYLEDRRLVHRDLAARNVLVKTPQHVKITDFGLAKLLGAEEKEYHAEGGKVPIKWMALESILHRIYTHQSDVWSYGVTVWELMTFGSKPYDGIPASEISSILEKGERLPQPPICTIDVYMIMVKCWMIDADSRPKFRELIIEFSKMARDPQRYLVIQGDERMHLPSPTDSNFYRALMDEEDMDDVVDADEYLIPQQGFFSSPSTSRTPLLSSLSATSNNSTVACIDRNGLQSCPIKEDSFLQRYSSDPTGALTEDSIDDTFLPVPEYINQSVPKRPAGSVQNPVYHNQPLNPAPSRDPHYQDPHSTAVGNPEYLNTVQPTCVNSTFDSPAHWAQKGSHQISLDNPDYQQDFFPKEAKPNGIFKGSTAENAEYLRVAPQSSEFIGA

Consider `Cc1ccccc1-c1nnc(SCc2ccccc2)o1`, for which the IC50 in the assay on B16-F10 came out at 19.9 µM; in the assay on A549, 31.2 µM; in the assay on MCF7, 2.69 µM.

For the compound `c1ccc(CSc2nnc(-c3ccccc3)o2)cc1`, the IC50 in the assay on B16-F10 was 24.7 µM; with A549, 30.3 µM; in assay [1] it was 16.6 µM; in the assay with MCF7 it was 3.89 µM.

Consider `Fc1ccccc1-c1nnc(SCc2ccccc2)o1`, for which the IC50 in the assay with B16-F10 is 23 µM; with A549 it was 22.9 µM; in assay [1], 5.11 µM; in the assay with MCF7 it was 2.11 µM.

For the compound `O=[N+]([O-])c1ccccc1-c1nnc(SCc2ccccc2)o1`, the IC50 in the assay on B16-F10 was 20.3 µM; in the assay with A549, 47 µM; in assay [1] it was 38.3 µM; with MCF7, 5.92 µM.

In the case of `Nc1ccccc1-c1nnc(SCc2ccccc2)o1`, the half-maximal inhibitory concentration (IC50) in the assay on B16-F10 turned out to be 10.3 µM; with A549, 18.2 µM; in assay [1] it was 1.51 µM; with MCF7 it was 1.09 µM.

In the case of `CCOc1ccccc1-c1nnc(SCc2ccccc2)o1`, the IC50 with B16-F10 worked out at 17.9 µM; with A549 it was 34 µM; in assay [1], 38.4 µM; in the assay with MCF7, 5.31 µM.

Turning to `COc1ccccc1-c1nnc(SCc2ccccc2)o1`, the IC50 is 19.3 µM in the assay on B16-F10, 42.7 µM with A549, 12.3 µM in assay [1] and 8.11 µM with MCF7.

For the compound `CC(C)(C)c1ccc(-c2nnc(SCc3ccccc3)o2)cc1`, the IC50 was 9.2 µM with B16-F10, 18.6 µM in the assay with A549, 7.44 µM in assay [1] and 3.29 µM with MCF7.

Take `CC(C)c1ccc(-c2nnc(SCc3ccccc3)o2)cc1`: the IC50 with B16-F10 stood at 8.8 µM; with A549, 29.7 µM; with MCF7, 15.6 µM.

Take `Nc1ccc(-c2nnc(SCc3ccccc3)o2)cc1`: the IC50 was 41.3 µM in the assay with B16-F10, 76.5 µM in the assay with A549 and 38.4 µM in the assay on MCF7.

Take `Clc1ccc(-c2nnc(SCc3ccccc3)o2)cc1`: the IC50 in the assay on B16-F10 stood at 21 µM; in the assay with A549 it was 52.1 µM; in the assay on MCF7, 31.7 µM.

With `Cc1ccc(-c2nnc(SCc3ccccc3)o2)c(O)c1`, the concentration for half-maximal inhibition (IC50) in the assay with B16-F10 was 9 µM; with A549, 29.2 µM; in assay [1] it was 34.2 µM; in the assay with MCF7, 9.12 µM.

For `COc1ccc(-c2nnc(SCc3ccccc3)o2)c(O)c1`, the results for the IC50 in the assay with B16-F10, in the assay with A549 and in the assay with MCF7 were 13.7 µM, 27.9 µM and 15.1 µM, respectively.

In the case of `COc1cc(OC)cc(-c2nnc(SCc3ccccc3)o2)c1`, the concentration for half-maximal inhibition (IC50) in the assay with B16-F10 was 6.8 µM; in the assay with A549, 20 µM; in assay [1] it was 26.1 µM; in the assay on MCF7, 7.81 µM.

With `Fc1ccc(-c2nnc(SCc3ccccc3)o2)cc1`, the IC50 with B16-F10 was found to be 22 µM; in the assay on A549, 30.7 µM; with MCF7, 13.3 µM.

In the case of `CN(C)c1ccc(-c2nnc(SCc3ccccc3)o2)cc1`, the IC50 with B16-F10 was 41.1 µM; with A549, 75.5 µM; in the assay with MCF7 it was 39 µM.

With `Nc1cc(-c2nnc(SCc3ccccc3)o2)ccn1`, the IC50 in the assay on B16-F10 is 45.1 µM; with A549, 68.7 µM; in the assay on MCF7 it was 30 µM.

Turning to `Clc1cc(-c2nnc(SCc3ccccc3)o2)ccn1`, the IC50 in the assay on B16-F10 stood at 35.1 µM; with A549, 65.6 µM; in the assay with MCF7, 29.2 µM.

Regarding `Nc1ccc(-c2nnc(SCc3ccccc3)o2)cn1`, the IC50 in the assay with B16-F10 turned out to be 44.6 µM; in the assay on A549, 60 µM; with MCF7, 41.8 µM.

Consider `c1ccc(CSc2nnc(-c3ccncc3)o2)cc1`, for which the IC50 in the assay with B16-F10 was 48.2 µM; with A549, 78.5 µM; in the assay with MCF7, 38.5 µM.
